Values after ≈ are worked out from the molar mass of the structure shown.
Key:
[1] = system: Escherichia coli expressing KPC-2; assay: MIC by broth dilution, E. coli expressing KPC-2; assay type: cell-based
[2] = system: Escherichia coli Top10 vector control (no β-lactamase); assay: MIC by broth dilution, E. coli vector control; assay type: cell-based
[3] = system: Escherichia coli expressing KPC-44; assay: MIC by broth dilution, E. coli expressing KPC-44; assay type: cell-based; settings: for fold lower MIC than WT KPC-2: E. coli expressing KPC-44 vs KPC-2; for MIC: Escherichia coli
KPC-44 [4] = target: T1, KPC-44 (Klebsiella pneumoniae, UniProt Q9F663, DUP260-274); assay type: biochemical; settings: for kcat / Km: substrate hydrolysis by KPC-44, 30 °C; for kcat: 50 mM sodium phosphate pH 7; for Km: pH 7; for fold lower kcat than KPC-2 / fold lower kcat/KM than KPC-2: KPC-44 vs KPC-2
KPC-2 [5] = target: T2, KPC-2 (Klebsiella pneumoniae, UniProt Q9F663); assay: Decarbamylation/deborylation rate; assay type: biochemical; settings: jump dilution, 30 °C
Summary of the method: (§1)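 It was then diluted 100-fold into the same buffer and added to 200 μM nitrocefin at 1:10. Recovery of activity was followed continuously at A482, 30 °C. Vaborbactam deborylation was run the same way.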

KPC-44 [6] = target: T1, KPC-44; assay: Decarbamylation/deborylation rate; assay type: biochemical; settings: for k-2: KPC-44, jump dilution, 30 °C
Summary of the method: as §1

KPC-44 [7] = target: T1, KPC-44; assay: Inhibition of nitrocefin hydrolysis; assay type: biochemical
KPC-2 [8] = target: T2, KPC-2; assay: Steady-state kinetics of β-lactam hydrolysis by KPC-2; settings: substrate hydrolysis by KPC-2; 30 °C, 50 mM sodium phosphate pH 7
KPC-2 [9] = target: T2, KPC-2; assay: Inhibition of nitrocefin hydrolysis; assay type: biochemical
[10] = system: CC(C)(O/N=C(\C(=O)N[C@@H]1C(=O)N2C(C(=O)[O-])=C(C[n+]3ccccc3)CS[C@H]12)c1csc(N)n1)C(=O)O; assay: purified protein, by the assay type; settings: other: substrate hydrolysis by KPC-2, 30 °C, pH 7
[11] = system: C[C@@H](O)[C@H]1C(=O)N2C(C(=O)O)=C(SCCN=CN)C[C@H]12; assay: purified protein, by the assay type; settings: other: substrate hydrolysis by KPC-2, 30 °C, pH 7
[12] = system: C[C@@H](O)[C@H]1C(=O)N2C(C(=O)O)=C(S[C@@H]3CN[C@H](C(=O)N(C)C)C3)[C@H](C)[C@H]12; assay: purified protein, by the assay type; settings: other: substrate hydrolysis by KPC-2, 30 °C, pH 7

With `CC1(C)S[C@@H]2[C@H](NC(=O)[C@H](N)c3ccccc3)C(=O)N2[C@H]1C(=O)O` [Ampicillin] the MIC [1] was 128 µg/mL (≈ 366 µM), the MIC [2] was 4 µg/mL (≈ 11.4 µM) and the “fold lower MIC than WT KPC-2” value [3] was 2 fold. It also gave an MIC [3] of 64 µg/mL (≈ 183 µM), a kcat (KPC-44 [4]) of 126 ± 5 s⁻¹ and a Km (KPC-44 [4]) of 232 ± 22 µM.
In the case of `NC(=O)[C@@H]1CC[C@@H]2CN1C(=O)N2OS(=O)(=O)O` [Avibactam], the k-2 (KPC-2 [5]) is reported as “(9.6 ± 0.020) × 10^−5 s^−1” and the k-2 (KPC-44 [6]) is reported as “(7.1 ± 0.32) × 10^−5 s^−1”.
`CC(C)(O/N=C(\C(=O)N[C@@H]1C(=O)N2C(C(=O)[O-])=C(C[n+]3ccccc3)CS[C@H]12)c1csc(N)n1)C(=O)O` [Ceftazidime] showed an MIC [1] of 2 µg/mL (≈ 3.66 µM), an MIC [2] of 0.5 µg/mL (≈ 0.915 µM) and an MIC [3] of 8 µg/mL (≈ 14.6 µM).
`O=C(O)[C@H]1/C(=C/CO)O[C@@H]2CC(=O)N21` [Clavulanate] gave an IC50 (KPC-44 [7]) of 4800 ± 170 nM.
`C[C@@H](O)[C@H]1C(=O)N2C(C(=O)O)=C(SCCN=CN)C[C@H]12` [Imipenem] was tested, and the MIC [1] was 1.5 µg/mL (≈ 5.01 µM), the MIC [2] was 0.25 µg/mL (≈ 0.835 µM) and the “fold lower MIC than WT KPC-2” value [3] was 2 fold. The “fold higher MIC than negative control” value ([3]; E. coli expressing KPC-44 vs no β-lactamase control) was 3 fold, the MIC [3] was 0.75 µg/mL (≈ 2.51 µM) and the “fold lower kcat than KPC-2” value (KPC-44 [4]) was 8 fold. The “fold lower kcat/KM than KPC-2” value (KPC-44 [4]) was 4 fold, the kcat (KPC-44 [4]) was 6.4 ± 0.33 s⁻¹ and the Km (KPC-44 [4]) was 57 ± 7.1 µM.
`C[C@@H](O)[C@H]1C(=O)N2C(C(=O)O)=C(S[C@@H]3CN[C@H](C(=O)N(C)C)C3)[C@H](C)[C@H]12` [Meropenem] was tested, and the MIC [1] was 0.375 µg/mL (≈ 0.978 µM), the MIC [2] was 0.25 µg/mL (≈ 0.652 µM) and the MIC [3] was 0.25 µg/mL (≈ 0.652 µM). For the same compound, the “fold lower kcat than KPC-2” value (KPC-44 [4]) was 7 fold, the “fold lower kcat/KM than KPC-2” value (KPC-44 [4]) was 3 fold and the kcat (KPC-44 [4]) was 0.46 ± 0.022 s⁻¹. For the same compound, the Km (KPC-44 [4]) was 7.3 ± 1.4 µM.
With `O=C(Cc1cccs1)N[C@@H]1C(=O)N2C(C(=O)O)=C(/C=C/c3ccc([N+](=O)[O-])cc3[N+](=O)[O-])CS[C@H]12` [Nitrocefin] the kcat (KPC-2 [8]) was 130 ± 2.2 s⁻¹, the kcat (KPC-44 [4]) was 20 ± 0.67 s⁻¹ and the Km (KPC-44 [4]) was 16 ± 1.4 µM.
With `O=C(O)C[C@@H]1CC[C@H](NC(=O)Cc2cccs2)B(O)O1` [Vaborbactam] the IC50 (KPC-44 [7]) was 220 ± 0.92 nM, the “fold difference in IC50 (less potent versus KPC-44 compared to KPC-2)” value (KPC-44 [7]; KPC-44 vs KPC-2) was “less than 2 fold” and the IC50 (KPC-2 [9]) was 130 ± 5.4 nM. The k-2 (KPC-2 [5]) was “(1.2 ± 0.014) × 10^−5 s^−1”, the k-2 (KPC-44 [6]) was “(2.9 ± 0.047) × 10^−5 s^−1” and the “fold higher k-2 than KPC-2” value (KPC-44 [6]; KPC-44 vs KPC-2) was 3 fold.
For KPC-2 (Klebsiella pneumoniae), the kcat [10] was > 0.8 s⁻¹, the kcat/Km [10] was 1100 ± 66 M⁻¹ s⁻¹ and the Km [11] was 130 ± 33 µM. The kcat [11] was 50 ± 4.5 s⁻¹, the kcat/Km [11] was 380000 ± 100000 M⁻¹ s⁻¹ and the Km [12] was 19 ± 2.9 µM. The kcat [12] was 3.3 ± 0.18 s⁻¹ and the kcat/Km [12] was 170000 ± 28000 M⁻¹ s⁻¹.

From PMC10716778 (The Journal of Biological Chemistry, 2023)
